Activity calls are given as the source filed them. The calls are words filed in the database; no cut-off is given here.
How the values were obtained:
Type in all cases: functional, cell-based
[1] = (§1) Antiinflammatory activity in human neutrophils assessed as inhibition of FMLP/CB-induced superoxide anion generation by measuring superoxide dismutase-inhibitable reduction of ferricytochrome c by spectrophotometric analysis; settings: Neutrophil
Method in brief: (§2)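 Dextran/Ficoll-purified human neutrophils (6 × 10^5 cells/mL) with ferricytochrome c and 1 mM Ca2+, 2 min at 37 °C. Primed with 1 µg/mL cytochalasin B, then 100 nM FMLP. A550 monitored continuously with stirring. Superoxide taken as the SOD (100 U/mL)-inhibitable reduction using ε 21.1/mM/10 mm. IC50 from mean of n = 3.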

Neutrophil [2] = test: as §1; method in brief: as §2
[3] = (§3) Antiinflammatory activity in human neutrophils assessed as inhibition of FMLP/CB-induced elastase release using MeO-Suc-Ala-Ala-Pro-Val-p-nitroanilide as substrate incubated for 5 mins by spectrophotometric analysis; settings: Neutrophil
Method in brief: (§4)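 Neutrophils from healthy donor blood, isolated by dextran sedimentation, Ficoll gradient and hypotonic lysis, kept in Ca2+-free HBSS pH 7.4 at 4 °C. Cells at 6 × 10^5/mL with 100 µM substrate, 2 min at 37 °C, then drug or 0.1% DMSO vehicle for 5 min. Activated with 100 nM FMLP + 0.5 µg/mL CB. A405 followed continuously; % of drug-free activated control; IC50 from mean of n = 3.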

Neutrophil [4] = test: as §3; method in brief: as §4
Neutrophil [5] = test: Induction of superoxide anion generation in human neutrophils by spectrophotometric analysis
Neutrophil [6] = test: Induction of ferricytochrome c reduction in human neutrophils by spectrophotometric analysis
Neutrophil [7] = test: Induction of FMLP/CB-mediated superoxide anion generation in human neutrophils by measuring superoxide dismutase-inhibitable reduction of ferricytochrome c by spectrophotometric analysis

IC50 [1] [µM] | IC50 [3] [µM] | SMILES | inhibition (Neutrophil [2]) | inhibition (Neutrophil [4]) | Activity (Neutrophil [5]) | Activity (Neutrophil [6]) | Activity (Neutrophil [7])
19.3 | 3.81 | C=CCc1ccc(O)c(-c2ccc(O[C@@H]3CCc4cc(CC=C)cc(-c5cc(CC=C)ccc5O)c4O3)cc2O)c1 | Dose-dependent effect | Dose-dependent effect | – | – | –
– | 0.63 | C=CCc1ccc(O)c(-c2cc(CC=C)cc(C=O)c2O)c1 | – | Dose-dependent effect | Active | – | –
5.48 | 3.39 | C=CCc1ccc(O)c(-c2cc(CC=C)cc(OC)c2O)c1 | Dose-dependent effect | Dose-dependent effect | – | – | –
4.21 | 2.16 | C=CCc1ccc(O)c(-c2cc(CC=C)cc([C@H]3C[C@@](C)(O)CC[C@@H]3C(C)C)c2O)c1 | Dose-dependent effect | Dose-dependent effect | – | – | –
14.3 | 8.18 | C=CCc1ccc(O)c(-c2ccc(OC)c(CC=C)c2)c1 [METHYLHONOKIOL] | Dose-dependent effect | Dose-dependent effect | – | – | –
3.2 | 2 | CNC(=O)c1cc(Oc2ccc(NC(=O)Nc3ccc(Cl)c(C(F)(F)F)c3)cc2)ccn1 [SORAFENIB] | – | – | – | – | –
4.17 | 2.59 | C=CCc1ccc(O)c(-c2cc(CC=C)cc3c2O[C@@H]2[C@H]3[C@@H](C(C)C)CC[C@@]2(C)O)c1 | Dose-dependent effect | Dose-dependent effect | – | – | –
10.8 | 14.8 | C=CCc1ccc(O)c(-c2cc(CC=C)cc([C@@H]3C=C(C)CC[C@H]3C(C)C)c2O)c1 | Dose-dependent effect | Dose-dependent effect | – | – | –
15.1 | 10.7 | C=CCc1ccc(O)c(-c2cc(CC=C)cc([C@@H]3[C@@H](C(C)C)CC[C@@](C)(O)[C@@H]3O)c2O)c1 | Dose-dependent effect | Dose-dependent effect | – | – | –
– | 3.3 | C=CCc1ccc(Oc2cc(CC=C)cc(O)c2O)cc1 [OBOVATOR] | – | Dose-dependent effect | – | Active | –
– | 2.25 | C=CCc1ccc(O)c(-c2cc(O[C@H]3CCc4cc(CC=C)cc(-c5cc(CC=C)ccc5O)c4O3)ccc2O)c1 | – | Dose-dependent effect | – | – | Active
3.54 | 3.67 | C=CCc1ccc(Oc2cc(CC=C)c3c(c2O)O[C@@]2(C)CC[C@@H](C(C)C)[C@@H]3C2)cc1 | Dose-dependent effect | Dose-dependent effect | – | – | –
8.16 | 3.56 | C=CCc1ccc(O)c(-c2cc(CC=C)cc([C@H]3C[C@](C)(O)CC[C@@H]3C(C)C)c2O)c1 | Dose-dependent effect | Dose-dependent effect | – | – | –
7.89 | 18.2 | C=CCc1ccc(O)c(-c2ccc(O)c(OC)c2)c1 | Dose-dependent effect | Dose-dependent effect | – | – | –

Source: ChEMBL document CHEMBL3763107, “Anti-inflammatory neolignans from the roots of Magnolia officinalis” (Bioorg Med Chem, 2016)
